≈ marks a conversion by molar mass, not a printed value. Calls of active or inactive are those of the source. The calls are words filed in the database; no cut-off is given here.
What was measured:
[1] = Stabilization of double stranded PEPu24T mut DNA (unknown origin) assessed as inhibition of Taq DNA polymerase activity by measuring reduction in full length DNA product at 6 uM pretreated for 10 mins followed by incubation with dNTPs for 15 mins by PAGE analysis; details: time 25.0 min
In short: (§1)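 Non-G4 control template: TET-labelled 25 nt primer (1 μM final) annealed to mutated PEPu24T mut (1.25 μM final) in 100 mM KCl. 40 nM template, Taq buffer pH 8.8, 25 mM MgCl2, 0.05 U Taq. Compound on ice 10 min, then 100 μM dNTPs at 37 °C 15 min. Denaturing PAGE; full-length product as % of no-compound sample.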

[2] = Solubility of the compound at pH 7.4; format: physicochemical; details: buffer
Quadruplex DNA [3] = experiment: Stabilization of 5'-FAM and 3'-TAMRA labelled c-Myc G4-quadruplex Pu24T DNA (unknown origin) assessed as increase in thermal stability of DNA structure at 5 to 40 equiv. by FRET melting assay; details: dose 5-40 equiv
Quadruplex DNA [4] = experiment: Stabilization of G4-quadruplex PEPu24T DNA (unknown origin) assessed as inhibition of Taq DNA polymerase activity by measuring full length DNA product at 0.24 uM pretreated for 10 mins followed by incubation with dNTPs for 15 mins by PAGE analysis; format: nucleic-acid assay; parameters: scale not given: the % may be the effect or the level left; details: time 25.0 min
In short: (§2)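 Template made by annealing TET-labelled 25 nt primer (1 μM final) to PEPu24T (1.25 μM final) in 100 mM KCl. Reaction: 40 nM template, Taq buffer pH 8.8 with 50 mM KCl, 25 mM MgCl2, 0.05 U Taq. Compound preincubated on ice 10 min; dNTPs (100 μM) added, 37 °C 15 min. Denaturing 12% urea/formamide PAGE; full-length product expressed as % of no-compound sample; SD of ≥2 independent experiments.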

Quadruplex DNA [5] = experiment: Stabilization of G4-quadruplex PEPu24T DNA (unknown origin) assessed as inhibition of Taq DNA polymerase activity by measuring reduction in full length DNA product at 0.048 to 6 uM pretreated for 10 mins followed by incubation with dNTPs for 15 mins by PAGE analysis; format: nucleic-acid assay; details: dose 0.048-6 µM, time 25.0 min; in short: as §2
Quadruplex DNA [6] = experiment: Stabilization of fluorescently labelled c-Myc G4-quadruplex Pu22 DNA (unknown origin) assessed as increase in thermal stability of DNA structure at 5 to 40 equiv. by FRET melting assay; format: nucleic-acid assay; details: dose 5-40 equiv
In short: (§3)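 Pu22 (FAM/TAMRA, 0.2 μM), folded in 10 mM lithium cacodylate pH 7.4, 2 mM KCl, 98 mM LiCl. Ligand at 5, 10, 25 or 40 equivalents. Heated 10–95 °C; donor emission at 516 nm (excitation 492 nm) normalized. Tm taken at 0.5 normalized emission; ΔTm is Tm with ligand minus Tm without ligand. Duplicate wells.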

Quadruplex DNA [7] = experiment: Stabilization of fluorescently labelled c-Myc G4-quadruplex Pu22 DNA (unknown origin) assessed as increase in thermal stability of DNA structure at 40 equiv. by FRET melting assay; format: nucleic-acid assay; in short: as §3
Quadruplex DNA [8] = experiment: Stabilization of fluorescently labelled G4-quadruplex Bom17 DNA (unknown origin) assessed as increase in thermal stability of DNA structure at 2 uM by FRET melting assay; format: nucleic-acid assay
In short: (§4)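 0.2 μM FAM/TAMRA dual-labelled oligonucleotide, prefolded in 10 mM lithium cacodylate pH 7.4, 10 mM KCl, 90 mM LiCl (95 °C 10 min, then ≥1 h cold). Ligand added and sample heated from 10 to 95 °C; donor emission at 516 nm (excitation 492 nm) normalized. Tm taken at 0.5 normalized emission; ΔTm is Tm with ligand minus Tm without ligand. Duplicate wells.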

Quadruplex DNA [9] = experiment: Binding affinity to c-Myc G4-quadruplex Pu22 DNA (unknown origin) at 0.7 equivalent by NMR titration analysis; format: nucleic-acid assay; details: dose 0.7 equiv
In short: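 Pu22 folded at 100 μM in 10 mM potassium phosphate pH 7.4, 35 mM KCl (95 °C 10 min, cooled overnight). 10% D2O added, giving 90 μM DNA. Compound added stepwise in increasing equivalents. 1D 1H spectra with excitation sculpting, 256 scans, 298 K, 850 MHz.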

Quadruplex DNA [10] = experiment: Stabilization of fluorescently labelled G4-quadruplex c-KIT2 DNA (unknown origin) assessed as increase in thermal stability of DNA structure at 2 uM by FRET melting assay; format: nucleic-acid assay; in short: as §4
Quadruplex DNA [11] = experiment: Stabilization of G4-quadruplex DNA in human HeLa cells assessed as increase in BG4-positive cell nuclei at 1 to 2 uM incubated for 24 hrs by immunofluorescence microscopy; format: functional, cell-based; details: dose 1-2 µM
In short: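 HeLa cells (60,000 on coverslips) treated 24 h. Cells fixed in 2% paraformaldehyde, permeabilized in 0.1% Triton X-100, blocked in 2% milk. Stained with BG4–FLAG (1/3000), rabbit anti-FLAG, then Alexa594 anti-rabbit, each 1 h at 37 °C; nuclei stained with DAPI. BG4 foci per nucleus counted, 90–166 cells per condition. Welch-corrected t tests on ln-transformed data; mean ± 2SD shown.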

Quadruplex DNA [12] = experiment: Stabilization of fluorescently labelled G4-quadruplex Tba DNA (unknown origin) assessed as increase in thermal stability of DNA structure at 2 uM by FRET melting assay; format: nucleic-acid assay; in short: as §4
[13] = Stabilization of double stranded PEPu24T mut DNA (unknown origin) assessed as inhibition of Taq DNA polymerase activity by measuring reduction in full length DNA product at >4 uM pretreated for 10 mins followed by incubation with dNTPs for 15 mins by PAGE analysis; details: time 25.0 min; in short: as §1
Quadruplex DNA [14] = experiment: Stabilization of fluorescently labelled c-Myc G4-quadruplex Pu22 DNA (unknown origin) assessed as increase in thermal stability of DNA structure at 2 uM in presence of double stranded competitor DNA ds26 by FRET melting assay; format: nucleic-acid assay
In short: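 Competition melting: 0.2 μM labelled Pu22 in 10 mM lithium cacodylate pH 7.4, 2 mM KCl, 98 mM LiCl, with ligand plus 0–100 equivalents of ds26 duplex competitor. Heated 10–95 °C; FAM emission normalized. Tm taken at 0.5 normalized emission; ΔTm is Tm with ligand minus Tm without ligand. SD of at least six independent experiments.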

Quadruplex DNA [15] = experiment: Stabilization of fluorescently labelled G4-quadruplex Bcl2 DNA (unknown origin) assessed as increase in thermal stability of DNA structure at 2 uM by FRET melting assay; format: nucleic-acid assay; in short: as §4
Quadruplex DNA [16] = experiment: Stabilization of fluorescently labelled G4-quadruplex 25Ceb DNA (unknown origin) assessed as increase in thermal stability of DNA structure at 2 uM by FRET melting assay; format: nucleic-acid assay; in short: as §4
Quadruplex DNA [17] = experiment: Stabilization of fluorescently labelled G4-quadruplex 21G DNA (unknown origin) assessed as increase in thermal stability of DNA structure at 2 uM by FRET melting assay; format: nucleic-acid assay; in short: as §4
Quadruplex DNA [18] = experiment: Binding affinity to c-Myc G4-quadruplex Pu22 DNA (unknown origin) assessed as change in entropy by isothermal titration calorimetry; format: nucleic-acid assay
In short: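 Reverse titration: cell holds 20 μM ligand, syringe 120 μM prefolded G4 DNA, 20 injections in 10 mM potassium phosphate, 100 mM KCl, pH 7.4, at 19 °C. First injection 0.5 μL, then 2 μL, 120 s spacing, 1000 rpm, high-feedback mode. Data fitted to one-site binding model.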

Quadruplex DNA [19] = experiment: Stabilization of G4-quadruplex PEPu24T DNA (unknown origin) assessed as inhibition of Taq DNA polymerase activity by measuring reduction in full length DNA product at 0.24 uM pretreated for 10 mins followed by incubation with dNTPs for 15 mins by PAGE analysis; format: nucleic-acid assay; details: time 25.0 min; in short: as §2
Quadruplex DNA [20] = experiment: Stabilization of G4-quadruplex PEPu24T DNA (unknown origin) assessed as inhibition of Taq DNA polymerase activity by measuring reduction in full length DNA product at 0.048 uM pretreated for 10 mins followed by incubation with dNTPs for 15 mins by PAGE analysis; format: nucleic-acid assay; details: time 25.0 min; in short: as §2
dsDNA = experiment: Binding affinity to 5'-Cy5-labelled double stranded DNA ds26 (unknown origin) by microscale thermophoresis analysis; format: nucleic-acid assay
In short: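 Cy5-labelled DNA held at 25 nM, folded in 10 mM phosphate, 100 mM KCl, pH 7.4 (95 °C 5 min, cooled to room temperature). Ligand in 16 1:3 dilutions in 10 mM phosphate pH 7.4, 100 mM KCl, 0.05% Tween20. Capillary fluorescence read at 20% LED power; change in fluorescence versus ligand concentration fitted by nonlinear equation for binding constant.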

| SMILES | Activity [1] | solubility [2] [µM] | Activity (Quadruplex DNA [3]) | Activity (Quadruplex DNA [5]) | Activity (Quadruplex DNA [6]) | also measured |
| --- | --- | --- | --- | --- | --- | --- |
| Cc1cc(NCCCN(C)C)nc(Nc2nc3cc(Cl)c(Cl)cc3nc2C)n1 | inactive | – | Active | Active | Active | – |
| COc1ccc2nc(Nc3nc(C)cc(NCCCN(C)C)n3)nc(C)c2c1 | inactive | 858 (≈ 327 µg/mL) | Active | – | – | Activity (Quadruplex DNA [7]): Active |
| Cc1cc(NCCCN(C)C)nc(Nc2nc3ccccc3nc2C)n1 | inactive | – | Active | Active | Active | – |
| Cc1cc(NCCCN(C)C)nc(Nc2nc3cc(C)c(C)cc3nc2C)n1 | inactive | – | Active | Active | Active | – |
| Cc1cc(C)c2nc(Nc3nc(C)cc(NCCCN(C)C)n3)nc(C)c2c1 | – | 858 (≈ 326 µg/mL) | Active | – | – | Activity (Quadruplex DNA [8]): Active; Activity (Quadruplex DNA [9]): Active; Activity (Quadruplex DNA [10]): Active; Activity (Quadruplex DNA [11]): Active; Activity (Quadruplex DNA [12]): inactive; Activity [13]: Active; Activity (Quadruplex DNA [14]): Active; Activity (Quadruplex DNA [15]): Active; Activity (Quadruplex DNA [16]): Active; Activity (Quadruplex DNA [17]): Active; -TdeltaS (Quadruplex DNA [18]): 1.85 kcal/mol; inhibition (Quadruplex DNA [19]): 100%; inhibition (Quadruplex DNA [20]): 50%; Activity (dsDNA): inactive |

Further lines, with some results ahead:

| Activity [1] | solubility [2] [µM] | Activity (Quadruplex DNA [3]) | Activity (Quadruplex DNA [5]) | Activity (Quadruplex DNA [6]) | SMILES | also measured |
| --- | --- | --- | --- | --- | --- | --- |
| inactive | 858 (≈ 290 µg/mL) | Active | – | – | Cc1cc(NCCCN(C)C)nc(Nc2ncc3ccccc3n2)n1 | Activity (Quadruplex DNA [4]): 65% |
| inactive | 134 (≈ 37.4 µg/mL) | – | – | – | Cc1ccc2nc(Nc3nc(C)cc(C)n3)nc(C)c2c1 | – |

Source: ChEMBL document CHEMBL5385911, “Exploring the Dispersion and Electrostatic Components in Arene-Arene Interactions between Ligands and G4 DNA to Develop G4-Ligands” (J Med Chem, 2024)
